The data set in a line: Toxicity liver stage against HepG2, at 10uM. Details: test concentration 10 uM, cell line HepG2-A16-CD81EGFP. Conditions: human, HepG2-A16-CD81EGFP cells; read-out: INHIBITION
The data set is classed as cell-based. An outline of the steps: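 Uninfected HepG2-A16-CD81EGFP cells, 3 × 10^3 per well, 1536-well, plated on prespotted compound at 10 μM final, parasite-free screening media added to match infected plates; puromycin 10 μM positive, DMSO 0.5% negative; run in parallel with 48 h PbLuc assay at 37 °C, 5% CO2; viability by CellTiter-Glo luminescence, normalized to controls.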
As to `Cc1cc(C)n(CC(=O)N2Cc3cnc(C(C)(C)C)nc3C2)n1`, the cytotoxicity at 10 µM came out at 3.1%. With `Cn1cnc2c1CCN(c1ccnc(-c3ccccc3)n1)C2`, the cytotoxicity at 10 µM was 7.51%. In the case of `CCc1nc(CN2CCCN(C(=O)c3cn[nH]c3C)CC2)cs1` it was -2.97%; in that of `O=C(NCC(=O)N1CCCC1Cc1cccc(F)c1)C1CCCC1` (configuration not stated), -18%.

For the compound `CC(C)C(=O)NC1CCN(CCO)CC1`, the cytotoxicity at 10 µM was -8.84%.

Take `CNC(=O)Cc1noc(-c2cc3c(s2)CCC(C)C3)n1` (configuration not stated): the cytotoxicity at 10 µM was determined as 4.75%. In the case of `CCNc1cc2c(nn1)CCN(C(=O)c1ccnc(N(C)C)c1)C2` it was -20.9%; in that of `COc1ccccc1N1CC(NC(=O)c2cc(C(C)C)nn2C)CC1=O` (configuration not stated), 52.4%. As to `CN(C)C(=O)NC1COC2(CCN(C(=O)Nc3ccccc3)CC2)C1` (configuration not stated), the cytotoxicity at 10 µM was 0.179%. `COc1cccc2c1OCCCN(c1nc(C)nc3c1CCNCC3)C2`: the cytotoxicity at 10 µM was -10.6%. Regarding `N#Cc1cccc(C(=O)Nc2ccc([C@@H](O)[C@H]3COCC(=O)N3)cc2)c1`, the cytotoxicity at 10 µM is -4.25%. In the case of `COCCN(Cc1ccc(C)cc1)CC1CCOC1` (configuration not stated) it was -9.06%; in that of `CCc1cnc(N2CCCC(CCC(N)=O)C2)nc1` (configuration not stated), 2.25%. Regarding `CC(C)N(C)[C@@H]1CCN(Cc2nccs2)[C@H]1Cc1ccncc1`, the cytotoxicity at 10 µM was -2.75%. On to `N#Cc1ccc(OC[C@]23COC[C@H]2CN(Cc2ccccn2)C3)nc1`, for which the cytotoxicity at 10 µM is -0.182%. Regarding `c1ccc(-c2cc(CN3CCCC(Cn4cncn4)C3)on2)cc1` (configuration not stated), the cytotoxicity at 10 µM was -15.9%. Then `Cc1nn(C)c2ncc(NC(=O)N3CCCCCC3)cc12`, with 4.87%; and `CCn1cc(C(=O)NCC2(C(N)=O)CCOCC2)c2ccccc21`, with 0.969%. In the case of `O=C1CO[C@@H]2CN(Cc3ccsc3)C[C@H]2N1Cc1ccncc1`, the cytotoxicity at 10 µM was -73%. Regarding `C[C@@H]1CN(C(=O)c2cc(Cn3ccc4ccccc43)[nH]n2)C[C@H](C)O1`, the cytotoxicity at 10 µM was -12.2%. Then `CCC(CC)NC(=O)CN1CCSCC1`, with -8.98%; and `Cc1nn(CCO)cc1CN1CCC(C(C)N2CCCC2)CC1` (configuration not stated), with -1.04%. `Cc1ccc2nc(CN3CCC(O)(Cn4ccnc4)CC3)cc(O)c2c1`: the cytotoxicity at 10 µM is -47.8%. Then `O=C(N1CCCC1)N1Cc2nccn2CC(COc2cccnc2)C1` (configuration not stated), with 0.997%; and `Cc1ccccc1-c1cncc(C2CCN(C3CCOCC3)CC2)n1`, with -2.81%; and `Cc1ncsc1CCN(C)C(=O)C(c1cccnc1)N1CCOCC1` (configuration not stated), with -6.02%. In the case of `Cc1occc1C(=O)N1CCC(C(O)c2ccc(F)cc2)CC1` (configuration not stated), the cytotoxicity at 10 µM was -2.69%. For `COc1ccc([C@@H]2CN(C(=O)CCc3cc(Cl)no3)C[C@H]2N(C)C)cc1`, the cytotoxicity at 10 µM stood at 6.1%. On to `O=C(c1ccccn1)N1CCc2ncc(Cn3cccn3)n2CC1`, for which the cytotoxicity at 10 µM worked out at 5.44%. In the case of `CCCNC(=O)CN1CCC(NCc2c(C)nn(C)c2OC)CC1`, the cytotoxicity at 10 µM is -5.32%. Take `COCCCN1CC2(CCC1=O)CCN(Cc1cc(C)no1)CC2`: the cytotoxicity at 10 µM came out at 4.08%. Then `CN(C)CCN1C(=O)CCC12CCN(Cc1cccs1)CC2`, with 3.88%; and `O=C(CN1CC(n2cccn2)C1)NCCc1c[nH]c2ccccc12`, with -4.74%.

As for `O=C(NCC1CCOC1)Nc1ccc(OCC(F)(F)F)nc1` (configuration not stated), the cytotoxicity at 10 µM is -5.41%. Then `O=C(NCC1=CCCCC1)C(c1cccnc1)N1CCCC1` (configuration not stated), with -3.78%.

Consider `COCC1CC2(CCN(Cc3nccn3C)CC2)CN1c1ncccn1` (configuration not stated), for which the cytotoxicity at 10 µM is 5.1%.

In the case of `Cn1nnnc1SCC(=O)N1CCN(C(=O)C2CC2c2cccs2)CC1` (configuration not stated), the cytotoxicity at 10 µM was found to be 8.58%.

For `CCCN1CC2(CCN(C)CC2)CC1C(=O)NCCn1nc(C)nc1C` (configuration not stated), the cytotoxicity at 10 µM turned out to be 2.7%. As for `CCOc1ccc(NC(C)C(=O)NCCc2cccs2)cc1CO` (configuration not stated), the cytotoxicity at 10 µM is -6.79%. Then `COCCNC(=O)NCc1cccc(-n2ccnc2)c1`, with 16.1%; and `COc1ccc(Cl)cc1NC(=O)CCNc1ccc(C#N)cn1`, with 2.59%.

As to `CCN1C(=O)C2(CCOCC2)c2cc(NC(=O)c3cnccn3)ccc21`, the cytotoxicity at 10 µM was -2.98%. Consider `CN(CC(=O)NC(c1ccc(F)cc1)C(F)(F)F)S(C)(=O)=O` (configuration not stated), for which the cytotoxicity at 10 µM is -11.9%. In the case of `CCc1ccc(S(=O)(=O)Nc2cnccc2C)s1` it was -3.63%; in that of `O=C(O)C1(Oc2ccc3ccccc3c2)CCN(c2ccncc2)CC1`, 0.542%.

Take `c1cncc(CN2CCC(c3csc4nccn34)CC2)c1`: the cytotoxicity at 10 µM is 2.9%.

`COCCN1CC[C@]2(CN(C(=O)c3cccs3)C[C@H]2C)C1=O`: the cytotoxicity at 10 µM was found to be 3.47%. In the case of `CN1CC2(CCN(C(=O)c3coc4c3C(=O)CCC4)C2)OC1=O` (configuration not stated) it was -2.36%; in that of `Cc1nnc(-c2cccc(N3CCC(NC4CCSC4)CC3)c2)s1` (configuration not stated), 0.276%; in that of `CS(=O)(=O)NC[C@]12COC[C@H]1CN(C(=O)c1cnccn1)C2`, 6.3%. In the case of `Cc1ccc(C(=O)N2CCN(C(=O)C(C)n3ccnc3)CC2)cc1F` (configuration not stated) it was 3.72%; in that of `CN(CCc1ccccc1)C(=O)c1cccnc1OCC(F)(F)F`, 13.5%. Then `COc1ncccc1CNC(=O)N1CCC(CNC(C)=O)CC1`, with 3.4%; and `CO[C@@H]1CC[C@H]2[C@H]1OCCN2C(=O)c1ccc(C)nc1`, with -143%. `CC(C)C(=O)N1CCCC(Cc2ccccn2)C1` (configuration not stated): the cytotoxicity at 10 µM was -5.3%. On to `CN(Cc1c(F)cccc1Cl)C(=O)c1cnn(CCN2CCCCC2)c1`, for which the cytotoxicity at 10 µM is -19.1%. For the compound `CCCN1CCN(c2nc(N)nc3c2nc(C)n3C)CC1`, the cytotoxicity at 10 µM is -5.15%.

For the compound `COCC(=O)N1CCc2nc(C(=O)Nc3cccnc3)sc2CC1`, the cytotoxicity at 10 µM is 7.98%. On to `N#CCCN(Cc1cccnc1)C(=O)c1ccc(-n2cnnn2)cc1`, for which the cytotoxicity at 10 µM worked out at 4.59%. In the case of `O=C(CCn1ncc2c(Cl)cccc21)NCCCn1cccn1` it was 6.25%. Then `Cc1nnc(CN(C)C2CCN(c3cccc(-c4cscn4)c3)CC2)o1`, with -7.3%; and `COCCO[C@@H]1CCN(C(=O)c2ccc[nH]2)[C@H]1Cc1cnn(C)c1`, with -71.7%. In the case of `COC(=O)N1CCC(CNC(=O)C2CCN(S(C)(=O)=O)CC2)CC1` it was -2.72%; in that of `O=C(c1ccc(O)cc1)N1CCN(C(=O)c2ccc3c(c2)COC3)CC1`, -9.75%.

On to `CC1c2ncc(Cn3cncn3)n2CCN1C(=O)C1CCOCC1` (configuration not stated), for which the cytotoxicity at 10 µM was -13%. In the case of `O=C(c1ccc(C(F)(F)F)cc1)C1CCCN(C(=O)Cn2cnnn2)C1` (configuration not stated) it was -5.34%. In the case of `Cn1cnn(Cc2c(F)cccc2Br)c1=O`, the cytotoxicity at 10 µM came to 4.48%. In the case of `CC(C)N1CCCCC1c1cncc(Cl)n1` (configuration not stated) it was 8.41%; in that of `COc1ncccc1C(=O)N1CCC(c2nc3c(C)cccc3[nH]2)CC1`, 11.7%. In the case of `COCCNC(=O)c1cc(COc2cncc(Cl)c2)on1` it was 0.141%. In the case of `COCCN1CCN(Cc2ccc(OCc3nccn3C)cc2)CC1` it was -7.11%.

In the case of `CCC(NC(=O)CN(C)Cc1ccc(C)o1)c1ccc(C)cc1` (configuration not stated), the cytotoxicity at 10 µM worked out at 3.97%.

In the case of `O=C(NCCCn1nc2ccccn2c1=O)NC1CCC(O)CC1` (configuration not stated), the cytotoxicity at 10 µM was -12.8%. With `Cc1ccccc1OCC(=O)N1CCOC2(CNCCOC2)C1` (configuration not stated), the cytotoxicity at 10 µM is -2.96%. As to `CCc1ccc(C(=O)N(CC)Cc2ccoc2)cc1S(C)(=O)=O`, the cytotoxicity at 10 µM is -4.89%. On to `CN(CCCOc1ccccc1)S(=O)(=O)c1cnn(C)c1`, for which the cytotoxicity at 10 µM is -6.7%. In the case of `CCc1nnsc1C(=O)N(C)Cc1ccc(Br)o1` it was -48.8%; in that of `COc1nc2c(cc1C(=O)NCc1noc(-c3ccco3)n1)CCC2`, -6.04%. For `CSCc1noc(CNC(=O)C2CCN(C3CCCCC3)CC2)n1`, the cytotoxicity at 10 µM is 8.45%. For `CN1CCN(Cc2cccnc2)C2(CCN(Cc3ccccn3)C2)C1=O` (configuration not stated), the cytotoxicity at 10 µM is -3.66%.

For `Cc1nccc(NCc2cncc3c2CCN(CC2CC2)C3)n1`, the cytotoxicity at 10 µM was -92.4%. For `CNCc1cc(C)n(-c2ccccc2OC)c1C`, the cytotoxicity at 10 µM was -45%.

With `CC[C@@H](c1ccccc1)n1c(C2CC2)n[nH]c1=O`, the cytotoxicity at 10 µM is -8.67%. In the case of `COCC(=O)N1CCC(c2n[nH]c3nccnc23)CC1` it was -8.38%; in that of `O=C(NCc1ccco1)[C@H]1CC[C@@H]2[C@@H](CCN2Cc2cccnc2)O1`, -3.68%; in that of `COc1nc(C)c(C(=O)N(C)Cc2nc(-c3ccccn3)no2)s1`, -8.44%. Then `O=C(c1cscn1)N1C[C@@H]2[C@@H](C1)OCC(=O)N2CC1CCCC1`, with -10.2%; and `O=C(NCCCc1cccs1)N1CCCCC1CCO` (configuration not stated), with 6.06%; and `Fc1ccc(NCc2ccncc2)c(OC(F)F)c1`, with 10.5%.

Consider `CC(Oc1ccc2c(c1)OCO2)C(=O)N1CCC(N2CCOCC2)CC1` (configuration not stated), for which the cytotoxicity at 10 µM was -13.5%.

On to `OC1(CN2CCCC2)CCCN(Cc2c[nH]c(CC3CCCC3)n2)C1` (configuration not stated), for which the cytotoxicity at 10 µM was -9.09%. For the compound `Cc1nc(N2CCOCC2)nc2c1CCN(Cc1nccn1C)CC2`, the cytotoxicity at 10 µM was -125%. As for `Cc1cc(N2CCN3CCCCC3C2)n2nc(C)c(C)c2n1` (configuration not stated), the cytotoxicity at 10 µM is -10.4%. For the compound `Cc1ccc(F)c(OC2(C(=O)O)CCN(C(=O)c3ccccc3)CC2)c1`, the cytotoxicity at 10 µM was 4.2%. In the case of `Cn1nccc1-c1ncc2c(c1C(=O)O)CCN(Cc1ccncc1)C2` it was 6.1%; in that of `CN(C)Cc1ccc(C2CCCCN2C(=O)c2cc(=O)[nH]c(=O)[nH]2)cc1` (configuration not stated), -3.95%.

As for `CC(C)c1ncncc1C(=O)N1CCN(Cc2cscn2)CC1`, the cytotoxicity at 10 µM is -5.75%.

For the origin of these results see ChEMBL document CHEMBL4513216, “Probing the Open Global Health Chemical Diversity Library for Multistage-Active Starting Points for Next-Generation Antimalarials” (ACS Infect Dis, 2020).
